{"source": "ChEMBL document CHEMBL3779799", "about": "“Antifibrotic and anticancer action of 5-ene amino/iminothiazolidinones” (Eur J Med Chem, 2016)", "key": {"[1]": {"assay": "Cytotoxicity against human SF295 cells assessed as cell growth at 10^-5 M after 48 hrs by sulforhodamine B assay relative to control", "assay_type": "functional", "conditions": "SF-295, 48 h, read-out: Activity", "outline": "(§1)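 NCI ~60 human tumor cell line one-dose screen covering nine cancer types. Cells were preincubated 24–48 h, then exposed to compound at 10^-5 M for 48 h. SRB protein staining was the endpoint, and growth percent was calculated versus untreated control cells.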"}, "[2]": {"tested_on": "HFL1", "assay": "Antifibrotic activity in HFL1 cells assessed as inhibition of cell viability after 48 hrs by sulforhodamine B assay", "assay_type": "functional, cell-based", "conditions": "Homo sapiens, HFL1, 48 h", "outline": "(§2)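 HFL-1 human fetal lung fibroblasts (DMEM, 10% FCS, passages 14–18) seeded at 8000 cells/well, attached overnight, then exposed to a range of concentrations for 48 h in triplicate. Cells were fixed with TCA and stained with 0.4% SRB, bound dye was solubilized in Tris, and OD was read at 570 nm relative to control.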"}, "[3]": {"assay": "Cytotoxicity against human SNB75 cells assessed as cell growth at 10^-5 M after 48 hrs by sulforhodamine B assay relative to control", "assay_type": "functional", "conditions": "SNB-75, 48 h, read-out: Activity", "outline": "as §1"}, "[4]": {"tested_on": "HFL1", "assay": "Antifibrotic activity in HFL1 cells assessed as inhibition of cell viability at >1 uM after 48 hrs by sulforhodamine B assay relative to control", "assay_type": "functional", "conditions": "Homo sapiens, HFL1, 48 h", "outline": "as §2"}, "[5]": {"assay": "Cytotoxicity against human NCI60 cells assessed as cell growth at 10^-5 M after 48 hrs by sulforhodamine B assay relative to control", "assay_type": "functional", "conditions": "NCI60, 48 h, read-out: Activity", "outline": "as §1"}, "[6]": {"tested_on": "MDA-MB-435", "assay": "Cytotoxicity against human MDA-MB-435 cells assessed as cell growth at 10^-5 M after 48 hrs by sulforhodamine B assay relative to control", "assay_type": "functional", "conditions": "MDA-MB-435, 48 h, read-out: Activity", "outline": "as §1"}, "[7]": {"tested_on": "NCI-H522", "assay": "Cytotoxicity against human NCI-H522 cells assessed as cell growth at 10^-5 M after 48 hrs by sulforhodamine B assay relative to control", "assay_type": "functional", "conditions": "NCI-H522, 48 h, read-out: Activity", "outline": "as §1"}, "[8]": {"assay": "Antioxidant activity assessed as inhibition of superoxide anion generation measured for 3 mins by nitro blue tetrazolium assay", "assay_type": "physicochemical", "outline": "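Cell-free superoxide generated by xanthine (1 mM) and xanthine oxidase (0.11 U/mL), with NBT (50 µM) as detector. Compounds in DMSO were tested up to 10 µM, with DMSO held at 0.1%. NBT reduction rate (dA560/dt) was read spectrophotometrically over 3 min from the linear part.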"}, "[9]": {"assay": "Cytotoxicity against human MOLT4 cells assessed as cell growth at 10^-5 M after 48 hrs by sulforhodamine B assay relative to control", "assay_type": "functional", "conditions": "MOLT-4, 48 h, read-out: Activity", "outline": "as §1"}, "[10]": {"assay": "Cytotoxicity against human UO31 cells assessed as cell growth at 10^-5 M after 48 hrs by sulforhodamine B assay relative to control", "assay_type": "functional", "conditions": "UO-31, 48 h, read-out: Activity", "outline": "as §1"}, "[11]": {"assay": "Cytotoxicity against human RPMI8226 cells assessed as cell growth at 10^-5 M after 48 hrs by sulforhodamine B assay relative to control", "assay_type": "functional", "conditions": "RPMI-8226, 48 h, read-out: Activity", "outline": "as §1"}}, "data": [{"smiles": "COc1ccc(-c2nnc(NC3=NC(=O)/C(=C/c4ccc(N(C)C)cc4)S3)o2)cc1", "values": [{"measurement": "growth at 10 µM", "setting": "[1]", "result": 69.8, "unit": "%"}, {"measurement": "IC50", "setting": "[2]", "result": 150, "unit": "nM"}, {"measurement": "growth at 10 µM", "setting": "[3]", "result": 60.4, "unit": "%"}, {"measurement": "Emax", "setting": "[4]", "result": 52.4, "unit": "%"}, {"measurement": "growth at 10 µM", "setting": "[5]", "result": 92.8, "unit": "%"}, {"measurement": "growth at 10 µM", "setting": "[6]", "result": 47.8, "unit": "%"}]}, {"smiles": "CN(C1=NC(=O)/C(=C2/C(=O)Nc3ccccc32)S1)c1ccc(O)cc1", "values": [{"measurement": "growth at 10 µM", "setting": "[7]", "result": 65.2, "unit": "%"}, {"measurement": "IC50", "setting": "[2]", "result": 1780, "unit": "nM"}, {"measurement": "Emax", "setting": "[4]", "result": 27.3, "unit": "%"}, {"measurement": "IC50", "setting": "[8]", "result": 350, "unit": "nM"}, {"measurement": "Emax", "setting": "[8]; 0.05 h", "result": 71.7, "unit": "%"}, {"measurement": "growth at 10 µM", "setting": "[5]", "result": 85.6, "unit": "%"}, {"measurement": "growth at 10 µM", "setting": "[9]", "result": 60.2, "unit": "%"}, {"measurement": "growth at 10 µM", "setting": "[10]", "result": 21.4, "unit": "%"}, {"measurement": "growth at 10 µM", "setting": "[11]", "result": 55.2, "unit": "%"}]}]}
